This note sets out measurements from ChEMBL document CHEMBL2311325, “New structure-activity relationship studies in a series of N,N-bis(cyclohexanol)amine aryl esters as potent reversers of P-glycoprotein-mediated multidrug resistance (MDR)” (Bioorg Med Chem, 2013).

One data set deals with P-glycoprotein (ABCB1) (Homo sapiens, UniProt P08183). Nature of the data set: Inhibition of P-glycoprotein in human doxorubicin-resistant K562 cells assessed as maximal increase of pirarubicin accumulation by spectrofluorometric analysis relative to control. The format is cell-based. The following applies: probe pirarubicin.
Data set [1] has as its target ATP-dependent translocase ABCB1 (Homo sapiens, UniProt P08183). Description: Inhibition of P-glycoprotein in human doxorubicin-resistant K562 cells assessed as half maximal increase of pirarubicin accumulation by spectrofluorometric analysis. The format is cell-based.
For data set [2], the system named is K562. Description: Reversal fold, ratio of doxorubicin IC50 for doxorubicin-resistant human K562 cells in absence of compound to doxorubicin IC50 for doxorubicin-resistant human K562 cells in presence of 0.1 uM of compound. Type of data set: functional. The essentials: (§1)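 K562/DOX cells seeded at 3000 cells/well and exposed to doxorubicin (0.001-10 µM) with or without modulator (0.1 or 1.0 µM; DMSO stocks diluted in complete medium) for 72 h at 37 °C, 5% CO2. Viability read by MTT (3 h, DMSO solubilization, 540 nm). Doxorubicin IC50 taken from plotted curves. RF = IC50 without modulator / IC50 with modulator. Quadruplicate cultures.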

For data set [3], the system named is K562. Nature of the data set: Reversal fold, ratio of doxorubicin IC50 for doxorubicin-resistant human K562 cells in absence of compound to doxorubicin IC50 for doxorubicin-resistant human K562 cells in presence of 1 uM of compound. Type of data set: functional. The method, boiled down: as §1
Data set [4] deals with K562. Description: Cytotoxicity against human doxorubicin-resistant K562 cells at 1 uM after 72 hrs by MTT assay. The following applies: k562, 72 h. Type of data set: cell-based. The essentials:
(§2)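 Intrinsic cytotoxicity of compound alone (no doxorubicin) tested at 1.0 µM on K562 and K562/DOX cells. Cells in exponential growth (3-5 × 10^5 cells/mL) seeded at 3000 cells/well and incubated 72 h at 37 °C, 5% CO2. MTT added for a further 3 h, formazan dissolved in DMSO, absorbance read at 540 nm. Quadruplicate cultures.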

Data set [5] relates to K562. Description: Cytotoxicity against human K562 cells at 1 uM after 72 hrs by MTT assay. Type of data set: cell-based. Conditions: k562, 72 h. The method, boiled down:
as §2

SMILES strings stand for the structures.

By Emax is commonly meant the maximal effect, on the per cent scale that the assay sets. The IC50 is the concentration needed to halve the response being measured.

Sequence of ATP-dependent translocase ABCB1 (P08183 whole entry): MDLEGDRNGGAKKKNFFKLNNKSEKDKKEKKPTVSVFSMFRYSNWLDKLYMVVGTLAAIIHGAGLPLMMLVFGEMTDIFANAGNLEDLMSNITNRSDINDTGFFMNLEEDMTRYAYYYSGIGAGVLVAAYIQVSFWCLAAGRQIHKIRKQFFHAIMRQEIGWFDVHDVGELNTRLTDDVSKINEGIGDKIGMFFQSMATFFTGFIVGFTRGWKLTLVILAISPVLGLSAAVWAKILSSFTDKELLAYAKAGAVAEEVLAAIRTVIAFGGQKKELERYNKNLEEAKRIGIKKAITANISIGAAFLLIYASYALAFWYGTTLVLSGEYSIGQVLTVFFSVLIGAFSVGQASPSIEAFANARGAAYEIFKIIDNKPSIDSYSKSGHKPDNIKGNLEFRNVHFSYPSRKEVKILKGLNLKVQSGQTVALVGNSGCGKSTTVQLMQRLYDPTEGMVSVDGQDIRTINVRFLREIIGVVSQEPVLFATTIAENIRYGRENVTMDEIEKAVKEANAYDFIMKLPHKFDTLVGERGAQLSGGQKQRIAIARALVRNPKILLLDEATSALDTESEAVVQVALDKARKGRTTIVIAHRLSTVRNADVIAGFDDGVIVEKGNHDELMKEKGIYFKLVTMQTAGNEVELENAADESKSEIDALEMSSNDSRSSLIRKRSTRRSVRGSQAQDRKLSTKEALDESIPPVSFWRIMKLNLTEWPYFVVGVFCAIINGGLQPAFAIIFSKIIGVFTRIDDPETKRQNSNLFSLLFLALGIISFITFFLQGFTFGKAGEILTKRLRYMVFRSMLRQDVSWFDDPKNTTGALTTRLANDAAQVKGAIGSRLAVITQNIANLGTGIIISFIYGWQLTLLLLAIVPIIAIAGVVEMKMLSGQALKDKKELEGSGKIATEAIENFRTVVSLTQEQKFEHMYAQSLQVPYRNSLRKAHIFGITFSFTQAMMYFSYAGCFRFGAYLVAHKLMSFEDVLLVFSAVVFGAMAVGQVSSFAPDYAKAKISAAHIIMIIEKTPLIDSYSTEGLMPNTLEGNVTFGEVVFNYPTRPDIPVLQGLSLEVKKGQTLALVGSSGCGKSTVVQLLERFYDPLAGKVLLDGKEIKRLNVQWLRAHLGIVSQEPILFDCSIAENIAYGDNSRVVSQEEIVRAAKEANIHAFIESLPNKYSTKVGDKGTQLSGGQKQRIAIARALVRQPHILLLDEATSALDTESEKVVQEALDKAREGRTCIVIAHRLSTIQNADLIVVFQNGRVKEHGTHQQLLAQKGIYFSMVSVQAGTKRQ
Sequence of P-glycoprotein (ABCB1) (P08183 whole entry): as above

As to `COc1ccc(C(C#N)(CCCNCc2c3ccccc3cc3ccccc23)C(C)C)cc1OC` (centres undefined), the Emax on P-glycoprotein (ABCB1) amounted to 70%.

On to `COc1cc(CCC(=O)O[C@H]2CC[C@H](N(C)[C@H]3CC[C@H](OC(=O)c4cc(OC)c(OC)c(OC)c4)CC3)CC2)cc(OC)c1OC`, for which the Emax at P-glycoprotein (ABCB1) is 76%. In addition, the IC50 in data set [1] came out at 610 nM.

Take `COc1cc(CCC(=O)O[C@H]2CC[C@@H](N(C)[C@H]3CC[C@@H](OC(=O)c4cc(OC)c(OC)c(OC)c4)CC3)CC2)cc(OC)c1OC`: at P-glycoprotein (ABCB1), the Emax amounted to 76%. Further, in data set [1], the IC50 is 1100 nM.

As for `COc1cc(C#CC(=O)O[C@H]2CC[C@H](N(C)[C@H]3CC[C@H](OC(=O)c4cc(OC)c(OC)c(OC)c4)CC3)CC2)cc(OC)c1OC`, the “Ratio IC50” value is 0.6 in the data set on K562 [2] and 1.9 with K562 [3]. Also, the Activity entry with K562 [4] and in the data set with K562 [5] was “Non-toxic” in each case. Besides, the maximal effect (Emax) on P-glycoprotein (ABCB1) stood at 99%. Also, in data set [1], the IC50 was determined as 70 nM.

With `COc1cc(C#CC(=O)O[C@H]2CC[C@@H](N(C)[C@H]3CC[C@@H](OC(=O)c4cc(OC)c(OC)c(OC)c4)CC3)CC2)cc(OC)c1OC`, the entries for the “Ratio IC50” value in the data set on K562 [2] and with K562 [3] were 2.3 and 4.5, respectively. In addition, the Activity entry with K562 [4] and in the data set with K562 [5] was “Non-toxic” in each case. The Emax at P-glycoprotein (ABCB1) worked out at 99%. Besides, in data set [1], the IC50 stood at 70 nM.

With `COc1cc(/C=C/C(=O)O[C@H]2CC[C@H](N(C)[C@H]3CC[C@H](OC(=O)c4cc(OC)c(OC)c(OC)c4)CC3)CC2)cc(OC)c1OC`, the “Ratio IC50” value in the data set with K562 [3] is on record as 9.2. The Emax on P-glycoprotein (ABCB1) amounted to 81%. For the same molecule, the IC50 in data set [1] turned out to be 320 nM.

Turning to `COc1cc(/C=C/C(=O)O[C@H]2CC[C@@H](N(C)[C@H]3CC[C@@H](OC(=O)c4cc(OC)c(OC)c(OC)c4)CC3)CC2)cc(OC)c1OC`, the “Ratio IC50” value in the data set on K562 [3] was determined as 9.8. Moreover, the Emax at P-glycoprotein (ABCB1) was 80%. Further, in data set [1], the IC50 was found to be 30 nM.

On to `COc1cc(/C=C/C(=O)O[C@H]2CC[C@@H](N(C)[C@H]3CC[C@H](OC(=O)c4cc(OC)c(OC)c(OC)c4)CC3)CC2)cc(OC)c1OC`, for which, in the data set on K562 [3], the “Ratio IC50” value came out at 20.3. Also, the Emax at P-glycoprotein (ABCB1) was found to be 98%. In addition, the IC50 in data set [1] turned out to be 12 nM.

Consider `COc1ccc(C(C#N)(CCC(=O)O[C@H]2CC[C@H](N(C)[C@H]3CC[C@H](OC(=O)/C=C/c4cc(OC)c(OC)c(OC)c4)CC3)CC2)C(C)C)cc1OC` (some centres undefined), for which the Emax at P-glycoprotein (ABCB1) is 99%. Further, the IC50 in data set [1] turned out to be 140 nM.

On to `COc1ccc(C(C#N)(CCC(=O)O[C@H]2CC[C@@H](N(C)[C@H]3CC[C@@H](OC(=O)/C=C/c4cc(OC)c(OC)c(OC)c4)CC3)CC2)C(C)C)cc1OC` (some centres undefined), for which the Emax at P-glycoprotein (ABCB1) was 99%. In data set [1], the IC50 amounted to 150 nM.

As for `COc1cc(/C=C/C(=O)O[C@H]2CC[C@H](N(C)[C@H]3CC[C@H](OC(=O)C4c5ccccc5-c5ccccc54)CC3)CC2)cc(OC)c1OC`, the “Ratio IC50” value with K562 [2] came out at 2; in the data set with K562 [3], 2.9. In addition, the Activity result in the data set on K562 [4] and in the data set with K562 [5] was “Non-toxic” in each case. Besides, at P-glycoprotein (ABCB1), the Emax was 94%. In addition, the IC50 in data set [1] came to 75 nM.

With `COc1cc(/C=C/C(=O)O[C@H]2CC[C@@H](N(C)[C@H]3CC[C@@H](OC(=O)C4c5ccccc5-c5ccccc54)CC3)CC2)cc(OC)c1OC`, on P-glycoprotein (ABCB1), the Emax came out at 90%. For the same molecule, the IC50 in data set [1] was 180 nM.

Turning to `COc1ccc(C(C(=O)O[C@H]2CC[C@H](N(C)[C@H]3CC[C@H](OC(=O)C#Cc4cc(OC)c(OC)c(OC)c4)CC3)CC2)c2ccc(OC)cc2)cc1`, the Emax at P-glycoprotein (ABCB1) is 74%. In data set [1], the IC50 was 140 nM.

For the molecule `COc1cc(C#CC(=O)O[C@H]2CC[C@H](N(C)[C@H]3CC[C@H](OC(=O)C4c5ccccc5-c5ccccc54)CC3)CC2)cc(OC)c1OC`, the Emax on P-glycoprotein (ABCB1) came to 77%. Also, the IC50 in data set [1] was determined as 500 nM.

For `COc1cc(C#CC(=O)O[C@H]2CC[C@@H](N(C)[C@H]3CC[C@@H](OC(=O)C4c5ccccc5-c5ccccc54)CC3)CC2)cc(OC)c1OC`, the Emax at P-glycoprotein (ABCB1) amounted to 89%. Further, the IC50 in data set [1] is 50 nM.

On to `COc1cc(/C=C/C(=O)O[C@H]2CC[C@H](N(C)[C@H]3CC[C@@H](OC(=O)c4cc(OC)c(OC)c(OC)c4)CC3)CC2)cc(OC)c1OC` (mixture of isomers), for which the “Ratio IC50” value in the data set on K562 [3] stood at 7.7. Further, the Emax on P-glycoprotein (ABCB1) worked out at 85%. In addition, the IC50 in data set [1] came to 92 nM.

With `COc1cc(CCC(=O)O[C@H]2CC[C@H](N(C)[C@H]3CC[C@@H](OC(=O)c4cc(OC)c(OC)c(OC)c4)CC3)CC2)cc(OC)c1OC` (mixture of isomers), the Emax on P-glycoprotein (ABCB1) was 75%. In data set [1], the IC50 was 630 nM.

With `COc1cc(CCC(=O)O[C@H]2CC[C@@H](N(C)[C@H]3CC[C@H](OC(=O)c4cc(OC)c(OC)c(OC)c4)CC3)CC2)cc(OC)c1OC` (mixture of isomers), the Emax on P-glycoprotein (ABCB1) turned out to be 77%. Further, in data set [1], the IC50 is 350 nM.

Regarding `COc1cc(C#CC(=O)O[C@H]2CC[C@H](N(C)[C@H]3CC[C@@H](OC(=O)c4cc(OC)c(OC)c(OC)c4)CC3)CC2)cc(OC)c1OC` (mixture of isomers), the “Ratio IC50” value is 1.6 with K562 [2] and 1.5 with K562 [3]. For the same molecule, the Activity entry in the data set on K562 [4] and in the data set on K562 [5] was “Non-toxic” in each case. Also, the Emax on P-glycoprotein (ABCB1) came out at 98%. In data set [1], the IC50 came to 80 nM.

`COc1cc(C#CC(=O)O[C@H]2CC[C@@H](N(C)[C@H]3CC[C@H](OC(=O)c4cc(OC)c(OC)c(OC)c4)CC3)CC2)cc(OC)c1OC` (mixture of isomers): the “Ratio IC50” value in the data set on K562 [2] was 2; in the data set with K562 [3], 8.5. Moreover, the Activity entry in the data set on K562 [4] and with K562 [5] was “Non-toxic” each time. Besides, on P-glycoprotein (ABCB1), the Emax amounted to 99%. For the same molecule, the IC50 in data set [1] worked out at 20 nM.

Regarding `COc1ccc(C(C#N)(CCC(=O)O[C@H]2CC[C@H](N(C)[C@H]3CC[C@@H](OC(=O)/C=C/c4cc(OC)c(OC)c(OC)c4)CC3)CC2)C(C)C)cc1OC` (mixture of isomers), the Emax at P-glycoprotein (ABCB1) came to 88%. The IC50 in data set [1] is 240 nM.

For `COc1ccc(C(C#N)(CCC(=O)O[C@H]2CC[C@@H](N(C)[C@H]3CC[C@H](OC(=O)/C=C/c4cc(OC)c(OC)c(OC)c4)CC3)CC2)C(C)C)cc1OC` (mixture of isomers), the “Ratio IC50” value in the data set on K562 [2] turned out to be 3; in the data set on K562 [3] it was 10.7. For the same molecule, the Activity result in the data set with K562 [4] and in the data set on K562 [5] was “Non-toxic” throughout. In addition, the Emax at P-glycoprotein (ABCB1) was found to be 89%. Besides, the IC50 in data set [1] amounted to 80 nM.

Regarding `COc1cc(/C=C/C(=O)O[C@H]2CC[C@@H](N(C)[C@H]3CC[C@H](OC(=O)C4c5ccccc5-c5ccccc54)CC3)CC2)cc(OC)c1OC` (mixture of isomers), the entries for the “Ratio IC50” value in the data set with K562 [2] and with K562 [3] were 2.3 and 5, respectively. In addition, the Activity result in the data set on K562 [4] and in the data set with K562 [5] was “Non-toxic” throughout. Further, the Emax on P-glycoprotein (ABCB1) is 81%. Moreover, in data set [1], the IC50 turned out to be 80 nM.

For `COc1cc(/C=C/C(=O)O[C@H]2CC[C@H](N(C)[C@H]3CC[C@@H](OC(=O)C4c5ccccc5-c5ccccc54)CC3)CC2)cc(OC)c1OC` (mixture of isomers), the Emax at P-glycoprotein (ABCB1) amounted to 99%. Also, the IC50 in data set [1] came out at 150 nM.

For the molecule `COc1ccc(C(C(=O)O[C@H]2CC[C@H](N(C)[C@H]3CC[C@@H](OC(=O)C#Cc4cc(OC)c(OC)c(OC)c4)CC3)CC2)c2ccc(OC)cc2)cc1` (mixture of isomers), on P-glycoprotein (ABCB1), the Emax is 76%. Further, the IC50 in data set [1] amounted to 130 nM.

As for `COc1ccc(C(C(=O)O[C@H]2CC[C@@H](N(C)[C@H]3CC[C@@H](OC(=O)C#Cc4cc(OC)c(OC)c(OC)c4)CC3)CC2)c2ccc(OC)cc2)cc1` (mixture of isomers), at P-glycoprotein (ABCB1), the Emax amounted to 94%. The IC50 in data set [1] was determined as 120 nM.

In the case of `COc1ccc(C(C(=O)O[C@H]2CC[C@@H](N(C)[C@H]3CC[C@H](OC(=O)C#Cc4cc(OC)c(OC)c(OC)c4)CC3)CC2)c2ccc(OC)cc2)cc1` (mixture of isomers), the Emax at P-glycoprotein (ABCB1) came out at 99%. For the same molecule, the IC50 in data set [1] turned out to be 20 nM.

Regarding `COc1cc(C#CC(=O)O[C@H]2CC[C@@H](N(C)[C@H]3CC[C@H](OC(=O)C4c5ccccc5-c5ccccc54)CC3)CC2)cc(OC)c1OC` (mixture of isomers), on P-glycoprotein (ABCB1), the Emax is 96%. The IC50 in data set [1] worked out at 120 nM.

Take `COc1cc(C#CC(=O)O[C@H]2CC[C@H](N(C)[C@H]3CC[C@@H](OC(=O)C4c5ccccc5-c5ccccc54)CC3)CC2)cc(OC)c1OC` (mixture of isomers): the Emax at P-glycoprotein (ABCB1) was determined as 91%. In addition, the IC50 in data set [1] was 290 nM.
